VIM-2 inhibitor = VIM-2 metallo-beta-lactamase inhibitors, primary screen, biochemical, epi-absorbance readout, Pseudomonas aeruginosa enzyme. purified VIM-2, nitrocefin hydrolysis, epi-absorbance fluorescence. inhibition, % at 5.6 µM. 0.89% of 290,000 active;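 active = inhibition above the mean of all tested compounds plus 3 SD, cutoff set per screening run, cut at about 7.5% in these data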;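 note: red hydrolysis product quenches plate fluorescence so inhibitors raise well fluorescence; 0% = enzyme with DMSO and 100% = DMSO without enzyme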
m5-HT2A agonist = mouse Htr2a agonists via beta-arrestin recruitment, primary screen, cell-based, luminescence | CHO-K1 mHTR2A beta-arrestin complementation; percent of 30 µM serotonin response | activation, % at 7.6 µM | 0.66% of 360,000 active;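 active = activation above a run cutoff, the mean activation of all tested compounds plus 3 SD, cut at about 14% in these data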;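 note: 0% = plate median of compound wells and 100% = 30 µM serotonin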
IMP-1 inhibitor = IMP-1 metallo-beta-lactamase inhibitors, primary screen, biochemical, epi-absorbance readout, Pseudomonas aeruginosa enzyme; metallo-beta-lactamase IMP-1 (Pseudomonas aeruginosa); purified IMP-1, nitrocefin hydrolysis, epi-absorbance fluorescence; inhibition, % at 5.6 µM; 0.45% of 290,000 active; AID 1556, 2009;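 active = inhibition above the mean plus 3 SD of all compounds in the same screening run, cut at about 4.5% in these data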;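 note: 0% = IMP-1 with DMSO and 100% = DMSO wells lacking enzyme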
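system = purified recombinant IMP-1 beta-lactamase | amount = 0.2 nM IMP-1, as dispensed | medium = HEPES buffer pH 7.1 with ZnSO4 and Brij 35 | times = 25 °C, 15 min preincubation, 25 min reaction | detection = plate fluorescence quenching by hydrolysis product, ex 480/em 530 nm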
dFosB act-1 = activators of delta FosB homodimer, primary screen, biochemical, fluorescence polarization, TAMRA-CDK5 oligo, single point | Protein FosB (Mus musculus), P13346 | activation, % at 25 µM | 0.99% of 340,000 active | purified delta FosB; percent of positive-control signal above neutral wells;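 active = mean activation above about 17%, with every replicate also reaching it, limit read from the data, passing the limit was not always enough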
dFosB act-2 = activators of mouse delta FosB DNA binding, confirmation, biochemical, fluorescence polarization, TAMRA-CDK5 oligo, cherry-picked samples; shares compounds with dFosB act-1; purified delta FosB; normalised: neutral wells 0, positive control 100; activation, % at 24.9 µM; 2,400 tested, under 10 active;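 active = highest replicate activation at or above 34% and every replicate reaching that threshold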;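 note: higher polarization means more probe DNA bound by delta FosB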
MOR ag counter = OPRM1 agonists via beta-arrestin recruitment, confirmation, counter-screen for mouse HTR2A agonist project, cell-based, luminescence, single concentration | activation, % at 9.3 µM | U2OS OPRM1 beta-arrestin PathHunter; DMSO 0%, DAMGO 9.3 µM 100% | shares compounds with m5-HT2A agonist | 5.3% of 2,300 active;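 active = mean activation above the mean of DMSO-only wells plus 3 SD, cut at about 0.5% in these data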
Target sequence (P35372 whole entry, looked up): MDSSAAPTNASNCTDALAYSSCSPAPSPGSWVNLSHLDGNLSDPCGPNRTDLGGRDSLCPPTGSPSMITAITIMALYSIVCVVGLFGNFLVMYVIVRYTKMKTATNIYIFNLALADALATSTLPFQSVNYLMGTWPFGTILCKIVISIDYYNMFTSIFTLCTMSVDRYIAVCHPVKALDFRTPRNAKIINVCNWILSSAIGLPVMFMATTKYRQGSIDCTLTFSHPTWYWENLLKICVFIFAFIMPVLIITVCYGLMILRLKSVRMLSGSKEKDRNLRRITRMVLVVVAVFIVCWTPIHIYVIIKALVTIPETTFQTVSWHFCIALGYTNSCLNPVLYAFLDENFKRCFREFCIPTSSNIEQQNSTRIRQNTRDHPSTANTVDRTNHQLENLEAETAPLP
HTR2A ag conf = mouse HTR2A agonists, beta-arrestin recruitment, confirmation, cell-based, luminescence, CHO-K1 PathHunter, triplicate. DMSO 0%, 30 µM serotonin 100%. AID 624381, 2012. shares compounds with m5-HT2A agonist. 19% of 2,300 active. activation, % at 7.6 µM;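 active = mean activation across triplicates above the hit threshold derived in the original primary screen, cut at about 15% in these data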
* = called active by the depositor; . = no result given. Only some compounds are listed: those with a hit (about 2.5% of all), similar ones and a draw of the others.

SMILES	VIM-2 inhibitor	m5-HT2A agonist	IMP-1 inhibitor	dFosB act-1	dFosB act-2	others
Cc1nc(NC(=O)/C=C/c2ccccc2)sc1C(=O)Nc1ccccc1Cl	-2	6	-2	39*	3
CCCCCCC(=O)N(O)C1CC(=O)N(Cc2ccccc2)C1=O (stereo not drawn)	-3	1	-3	-5	.
Cc1cccc(-c2ocnc2C(=O)N2CCN(C(=O)c3cccs3)CC2)c1	-1	3	-2	-13	.
O=C(Nc1ccc(-c2csc(-c3ccccc3)n2)cc1)c1ccccc1Cl	-7	0	-2	13	.
NC(=O)CC1(c2ccccc2)CCCCC1	.	0	.	.	.
Cc1ccc(Cl)cc1NC(=O)C(=O)N/N=C/c1ccc2c(c1)OCO2	-1	2	-1	40*	-1
CCn1c(SCC(=O)Nc2ccc(C(C)=O)cc2)nc2c([nH]c3ccccc32)c1=O	-2	-2	-2	33*	3
Cc1cccc(C)c1NC(=O)CCCn1nc(C)c2c(C)n(-c3ccccc3)nc2c1=O	0	3	-1	19*	1
CCOc1ccc(-c2nnc3ccc(SCC(=O)Nc4nc5ccc(C)cc5s4)nn23)cc1	-3	17*	-4	42*	0	MOR ag counter=0;HTR2A ag conf=-2
CCc1c(C2(O)CCCCC2)[nH]c2cc(C(F)(F)F)ccc12	-1	7	-5	-5	.
Fc1cccc(Cl)c1/C=N/Nc1ccccn1	-2	3	-3	-7	.
CCC(=O)N1c2ccccc2-c2nnc(SC)nc2OC1c1ccc(OC)c(OC)c1 (stereo not drawn)	2	-4	-2	3	.
O=C(Nc1ccccc1)Nc1ccc2ccccc2n1	-2	16*	-2	1	.	MOR ag counter=0;HTR2A ag conf=-4
CCOc1ccccc1NC(=O)CSc1nc(=O)n(CCCN2CCOCC2)c2c1CCCC2	.	-12	.	-2	.
CCN(CC)C(=O)[C@H]1C[C@H](CC(=O)NC/C=C(\C)CCC=C(C)C)C(=O)N2CCc3c([nH]c4cc(CCC(=O)N(C)C)ccc34)[C@]12C	.	-2	.	-22	.
O=C(N/N=C\c1ccc(CNS(=O)(=O)c2ccccc2)o1)C(=O)Nc1ccc(F)cc1	0	3	-2	38*	4
O=C(NNC(=O)C1CC(=O)N(Cc2ccccc2)C1)c1ccc(Br)cc1 (stereo not drawn)	-2	0	-2	6	.
Cc1sc(NC(=O)Cn2c(=O)oc3ccccc32)nc1-c1ccc(Cl)cc1	0	-2	1	40*	6
COc1cc2c(cc1OC)C(c1ccc(Cl)cc1)=NCC2	-3	-6	-2	0	.
COc1cc(CN2C[C@@H](CO)O[C@@H](n3cnc4c(NCc5ccco5)ncnc43)C2)cc(OC)c1OC	.	2	.	.	.
COC(=O)c1ccc(NC(=O)C(=O)c2c[nH]c3ccccc23)cc1	-2	-2	-3	72*	7
CC(C)NC(=O)CC1C(=O)N(Cc2ccccc2)C(C)c2nc3ccccc3n21 (stereo not drawn)	-3	2	-1	2	.
N/C(=N\OC(=O)COc1ccc(Cl)cc1)c1cccnc1	1	4	1	-1	.
CCOC(=O)C1(Cc2ccccc2)CCCN(S(=O)(=O)N(C)C)C1 (stereo not drawn)	-2	-1	-3	-6	.
O=C(COc1cccc(Cl)c1)N/N=C\c1cc2ccccc2nc1Cl	-3	-1	-2	-1	.
SMILES	VIM-2 inhibitor	m5-HT2A agonist	IMP-1 inhibitor	dFosB act-1	dFosB act-2	others
Cc1cccc(C)c1NC(=O)COC(=O)c1ccc2c(c1)OCO2	-2	1	-2	4	.
COc1cc2c3nnc(-c4ccccc4)c-3cn(Cc3ccc(F)cc3)c2cc1OC	-3	32*	-2	22*	1	MOR ag counter=0;HTR2A ag conf=21*
O=C(Nc1nc(-c2ccccc2)nc2ccccc12)c1ccc(F)cc1	2	2	-1	22*	-2
O=C1CC(NS(=O)(=O)c2ccccc2F)CN1c1ccc2c(c1)OCCO2 (stereo not drawn)	.	-1	.	-5	.
COc1ccc2c(c1)c(CC(=O)Nc1ccc(C)cc1)c(C)n2C(=O)c1ccc(Cl)cc1	-2	2	2	21*	3
Cc1ccc(OCc2occc2C(=O)O)cc1	.	1	.	7	.
Cc1cnc(CNC(=O)c2ccc3oc(Cc4ccc(Cl)cc4)nc3c2)cn1	0	-1	0	-11	.
CCCCNC(=O)C1c2ccccc2OCC(=O)N1Cc1cccnc1 (stereo not drawn)	.	1	.	.	.
O=C(COC(=O)c1cc(Cl)ccc1O)NC(=O)NCc1ccccc1	.	6	.	24*	6
N/C(=N/OC(=O)c1cccc([N+](=O)[O-])c1)c1cccc([N+](=O)[O-])c1	-4	8	-3	15	.
COc1ccc(-n2nc([N+](=O)[O-])c(=NCc3cccnc3)n2O)cc1	0	-1	-1	3	.
CS(=O)(=O)N(CC(=O)N/N=C/c1cc2c(cc1Br)OCO2)c1ccccc1Br	0	1	-3	27*	7
N#Cc1c(NC(=O)COC(=O)c2ccc(O)cc2O)sc2c1CCC2	.	-1	.	39*	4
S=c1nc(NCc2ccc3c(c2)OCO3)c2ccccc2[nH]1	-2	-1	-2	-1	.
CN([C@@H](Cc1ccc(OS(=O)(=O)c2cccc3cnccc23)cc1)C(=O)N1CCN(c2ccccc2)CC1)S(=O)(=O)c1cccc2cnccc12	-4	15*	-3	21*	2	MOR ag counter=-1;HTR2A ag conf=12
CC(C)c1nc2sc3c(=O)[nH]cnc3c2c2c1CCC2	1	2	0	-5	.
O=C(Cn1nnc2c(cnn2-c2ccccc2)c1=O)NCc1cccs1	-1	-2	-1	38*	5
CC(C)Oc1ccc(CNC(=O)Cn2c(=O)c3cccn3c3cccnc32)cc1	-2	-1	-4	30*	8
S=c1[nH]nc(-c2cc(-c3ccco3)[nH]n2)n1-c1cccc2ccccc12	-1	-6	-2	-4	.
O=C(N/N=C/c1ccc(F)cc1)c1cc(-c2ccc3c(c2)OCO3)n[nH]1	-2	-7	-3	29*	-2
CCOc1ccc(NC(=O)c2ccc(NC(=O)Cc3n[nH]c(=O)c4ccccc34)cc2)cc1	0	-2	-2	111*	-7

Source: PubChem BioAssay (several laboratories)
